Assay results from different studies.
Each line is one published result; the experiments were not run side by side.
Target: Dual specificity testis-specific protein kinase 1 (TESK1, Homo sapiens, UniProt Q15569)

With `O=C(c1ccc(Nc2nccc(-c3cc4ccccc4s3)n2)cc1)N1CCC(N2CCCC2)CC1` the remaining binding was 97% (binding, competition with immobilised ligand; 1 µM).
The remaining binding of `c1cncc(-c2cccc(Nc3nccc(NC4CCCCC4)n3)c2)c1` is reported as 77% (binding, competition with immobilised ligand; 10 µM).
For `COc1cnc(Nc2cccc(S(N)(=O)=O)c2)nc1N1CCN(c2ccccc2)C(=O)C1`, the remaining binding was 96% (binding, competition with immobilised ligand; 1 µM).
For `c1cnn2ncc(-c3ccnc(N4CCC45COC5)n3)c2c1`, the remaining binding was 99% (binding; 1 µM).
For `C=CC(=O)N1CCC(C(=O)NCC(=O)N2CCN(c3nc(-c4cnc(N)nc4C(F)F)nc(N4CCOCC4)n3)CC2)CC1`, the remaining binding was 100% (binding, competition with immobilised ligand; 1 µM).
`O=C(c1ccc(Nc2ncc(Cl)c(-c3cc4ccccc4s3)n2)cc1)N1CCC(N2CCCC2)CC1` gave a remaining binding of 81% (binding, competition with immobilised ligand; 1 µM).
The remaining binding of `N[C@H]1CCN(c2nccc(-c3cnn4ncccc34)n2)C1` is reported as 86% (binding; 1 µM).
With `Cc1cc(NC(=O)c2cccc(S(F)(F)(F)(F)F)c2)cc(-n2ccn3nc(-c4cccnc4)cc23)c1` the remaining binding was 91.7% (cell-free assay, competition with immobilised ligand; 1 µM).
The remaining binding of `CC1CCCN1c1nccc(-c2cnn3ncccc23)n1` (stereo not drawn) is reported as 99% (binding; 1 µM).
For `Cc1cnc(Nc2ccc(C(=O)N3CCC(N4CCCC4)CC3)cc2)nc1-c1cc2ccccc2s1`, the remaining binding was 72% (binding, competition with immobilised ligand; 1 µM).
With `CN(C)c1ncc(F)c(-c2cnn3ncccc23)n1` the remaining binding was 100% (binding; 1 µM).
The remaining binding of `CN(C)CC#Cc1ccc(OCCCc2sc(N3CCc4cccc(C(=O)Nc5nc6ccccc6s5)c4C3)nc2C(=O)O)c(F)c1` is reported as 100% (cell-free assay, competition with immobilised ligand; 1 µM).
The remaining binding of `O=C(NCC1CCOCC1)c1n[nH]cc1NC(=O)c1c(F)cccc1F` is reported as 100% (binding, competition with immobilised ligand; 1 µM).
`CCCOc1ccc([C@H]2[C@H](C(=O)O)[C@@H](c3ccc4c(c3)OCO4)CN2CC(=O)Nc2c(CC)cccc2CC)cc1` gave a remaining binding of 89% (cell-free assay, competition with immobilised ligand; 1 µM).
`Nc1ncc2c(n1)-c1c([nH]c3ccc(C#CC4CC4)cc13)CCCC2` has a remaining binding of 100% (binding, competition with immobilised ligand; 1 µM).
`C[C@H](NC(=O)c1cnc2n1[C@](C)(Cc1ccc(C#N)cc1)C(=O)N2c1cc(Cl)c(F)c(Cl)c1)C(=O)NC1(c2ccccn2)CC1` gave a remaining binding of 100% (cell-free assay, competition with immobilised ligand; 1 µM).
The remaining binding of `C[C@@H]1CCN(c2nccc(-c3cnn4ncccc34)n2)C1` is reported as 91% (binding; 1 µM).
`COc1ccc2c(c1)O[C@@H](c1ccc(OC)c(OC)c1)C[C@H]2NC(=O)C1(c2ccc3c(c2)OC(F)(F)O3)CC1` has a remaining binding of 96% (cell-free assay, competition with immobilised ligand; 1 µM).
The remaining binding of `F[C@@H]1CCN(c2nccc(-c3cnn4ncccc34)n2)C1` is reported as 67% (binding; 1 µM).
`CO[C@H]1CC[C@H](CNc2ccc(S(=O)(=O)NC(=O)c3ccc(N4CCN(CC5=C(c6ccc(Cl)cc6)CC(C)(C)CC5)CC4)cc3Oc3cnc4[nH]ccc4c3)cc2[N+](=O)[O-])CC1` gave a remaining binding of 100% (cell-free assay, competition with immobilised ligand; 1 µM).
`CCN1CCN(Cc2ccc(C(=O)Nc3ccc(C)c(Oc4ccc5c(c4)CC(=O)N5)c3)cc2C(F)(F)F)CC1` gave a remaining binding of 100% (binding, competition with immobilised ligand; 1 µM).
